According to ChEMBL document CHEMBL3091454, “Improved Cav2.2 Channel Inhibitors through a gem-Dimethylsulfone Bioisostere Replacement of a Labile Sulfonamide” (ACS Med Chem Lett, 2013):

Tests used:
[1] = molecular target: T1, Voltage-dependent N-type calcium channel subunit alpha-1B (Homo sapiens, UniProt Q00975); experiment: Inhibition of Cav2.2-mediated calcium influx in HEK cells by FLIPR assay; assay type: cell-based, HEK293
Summary of the method: (§1)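 Cav2.2 calcium-influx FLIPR assay; compounds screened for percent inhibition at single concentration, active ones titrated for IC50; values averaged over n ≥ 3.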
Target sequence in this assay (Q00975 whole entry): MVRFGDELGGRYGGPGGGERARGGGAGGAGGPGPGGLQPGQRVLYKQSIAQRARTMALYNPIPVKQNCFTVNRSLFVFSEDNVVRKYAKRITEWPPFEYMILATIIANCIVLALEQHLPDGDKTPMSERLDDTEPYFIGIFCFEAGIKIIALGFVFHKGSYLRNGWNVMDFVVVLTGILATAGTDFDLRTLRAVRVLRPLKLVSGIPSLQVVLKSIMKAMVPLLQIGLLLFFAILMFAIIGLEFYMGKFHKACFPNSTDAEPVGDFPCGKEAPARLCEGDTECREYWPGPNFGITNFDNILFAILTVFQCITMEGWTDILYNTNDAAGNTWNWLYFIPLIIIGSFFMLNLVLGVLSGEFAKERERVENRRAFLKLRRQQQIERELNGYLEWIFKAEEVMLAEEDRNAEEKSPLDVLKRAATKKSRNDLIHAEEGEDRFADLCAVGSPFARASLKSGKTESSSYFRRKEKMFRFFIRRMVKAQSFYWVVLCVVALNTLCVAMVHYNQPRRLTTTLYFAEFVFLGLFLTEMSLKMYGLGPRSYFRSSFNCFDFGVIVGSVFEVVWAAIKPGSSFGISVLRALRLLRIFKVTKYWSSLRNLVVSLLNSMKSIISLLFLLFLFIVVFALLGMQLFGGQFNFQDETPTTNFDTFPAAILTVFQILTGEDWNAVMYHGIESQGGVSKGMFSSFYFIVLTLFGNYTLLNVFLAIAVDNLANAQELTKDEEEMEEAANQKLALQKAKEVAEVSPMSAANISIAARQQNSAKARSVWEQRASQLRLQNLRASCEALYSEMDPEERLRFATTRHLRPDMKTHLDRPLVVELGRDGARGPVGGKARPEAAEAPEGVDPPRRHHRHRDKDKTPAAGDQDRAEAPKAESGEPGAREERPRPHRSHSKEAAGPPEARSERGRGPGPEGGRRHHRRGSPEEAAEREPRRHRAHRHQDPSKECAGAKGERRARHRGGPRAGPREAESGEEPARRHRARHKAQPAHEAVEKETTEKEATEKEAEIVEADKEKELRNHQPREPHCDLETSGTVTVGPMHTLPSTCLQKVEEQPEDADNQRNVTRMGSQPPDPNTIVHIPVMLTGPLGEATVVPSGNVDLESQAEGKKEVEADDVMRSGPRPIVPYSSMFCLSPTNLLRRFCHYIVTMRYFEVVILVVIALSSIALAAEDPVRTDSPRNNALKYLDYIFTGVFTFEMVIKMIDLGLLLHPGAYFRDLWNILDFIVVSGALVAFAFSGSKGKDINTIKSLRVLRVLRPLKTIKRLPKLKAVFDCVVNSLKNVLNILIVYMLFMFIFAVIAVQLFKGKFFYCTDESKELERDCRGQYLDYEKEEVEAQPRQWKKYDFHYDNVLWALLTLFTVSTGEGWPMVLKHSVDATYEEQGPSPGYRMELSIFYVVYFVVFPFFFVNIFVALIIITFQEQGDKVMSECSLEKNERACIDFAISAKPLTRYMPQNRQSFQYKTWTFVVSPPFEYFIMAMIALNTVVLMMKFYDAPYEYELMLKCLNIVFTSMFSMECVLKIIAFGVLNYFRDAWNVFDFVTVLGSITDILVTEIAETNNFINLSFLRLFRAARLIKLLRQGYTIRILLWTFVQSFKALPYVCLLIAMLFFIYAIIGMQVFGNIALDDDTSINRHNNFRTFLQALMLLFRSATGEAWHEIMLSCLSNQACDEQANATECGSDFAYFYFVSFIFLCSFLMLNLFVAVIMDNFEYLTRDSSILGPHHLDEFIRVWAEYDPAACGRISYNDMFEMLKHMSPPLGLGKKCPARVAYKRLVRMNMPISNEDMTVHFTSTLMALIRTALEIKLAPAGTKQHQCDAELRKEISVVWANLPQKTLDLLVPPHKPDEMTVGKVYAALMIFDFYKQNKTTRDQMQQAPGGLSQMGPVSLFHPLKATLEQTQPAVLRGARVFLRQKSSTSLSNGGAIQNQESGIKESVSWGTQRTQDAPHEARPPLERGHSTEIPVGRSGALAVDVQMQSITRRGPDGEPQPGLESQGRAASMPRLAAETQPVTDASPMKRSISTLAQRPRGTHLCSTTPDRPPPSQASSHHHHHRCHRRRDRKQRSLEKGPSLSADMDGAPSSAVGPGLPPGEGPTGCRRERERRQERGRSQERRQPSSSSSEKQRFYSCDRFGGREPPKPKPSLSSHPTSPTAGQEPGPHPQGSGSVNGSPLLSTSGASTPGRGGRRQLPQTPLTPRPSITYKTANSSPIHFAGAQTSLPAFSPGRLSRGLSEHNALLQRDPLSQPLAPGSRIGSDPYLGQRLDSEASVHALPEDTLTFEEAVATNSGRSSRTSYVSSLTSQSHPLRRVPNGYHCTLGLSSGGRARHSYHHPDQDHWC

[2] = molecular target: CYP3A4 (Homo sapiens, UniProt P08684); experiment: Inhibition of CYP3A4 (unknown origin) at 10 uM relative to control; assay type: ADME
Chain of CYP3A4 (P08684 whole entry): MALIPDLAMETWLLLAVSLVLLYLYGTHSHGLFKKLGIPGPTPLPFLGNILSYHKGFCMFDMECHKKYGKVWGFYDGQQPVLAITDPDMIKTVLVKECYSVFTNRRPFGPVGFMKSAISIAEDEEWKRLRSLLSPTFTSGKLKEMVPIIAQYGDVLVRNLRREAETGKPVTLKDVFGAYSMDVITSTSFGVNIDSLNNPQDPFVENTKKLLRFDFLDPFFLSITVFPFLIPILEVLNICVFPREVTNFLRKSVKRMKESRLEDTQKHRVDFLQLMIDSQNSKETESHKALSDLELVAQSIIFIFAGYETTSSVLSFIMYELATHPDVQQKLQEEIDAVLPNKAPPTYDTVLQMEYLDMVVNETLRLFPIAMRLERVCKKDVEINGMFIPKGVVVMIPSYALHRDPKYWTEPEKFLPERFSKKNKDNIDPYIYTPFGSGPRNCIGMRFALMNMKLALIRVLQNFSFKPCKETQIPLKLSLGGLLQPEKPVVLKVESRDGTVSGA

[3] = molecular target: T2, Nuclear receptor subfamily 1 group I member 2 (Homo sapiens, UniProt O75469); experiment: Activation of PXR (unknown origin)
T2 sequence (O75469 whole entry): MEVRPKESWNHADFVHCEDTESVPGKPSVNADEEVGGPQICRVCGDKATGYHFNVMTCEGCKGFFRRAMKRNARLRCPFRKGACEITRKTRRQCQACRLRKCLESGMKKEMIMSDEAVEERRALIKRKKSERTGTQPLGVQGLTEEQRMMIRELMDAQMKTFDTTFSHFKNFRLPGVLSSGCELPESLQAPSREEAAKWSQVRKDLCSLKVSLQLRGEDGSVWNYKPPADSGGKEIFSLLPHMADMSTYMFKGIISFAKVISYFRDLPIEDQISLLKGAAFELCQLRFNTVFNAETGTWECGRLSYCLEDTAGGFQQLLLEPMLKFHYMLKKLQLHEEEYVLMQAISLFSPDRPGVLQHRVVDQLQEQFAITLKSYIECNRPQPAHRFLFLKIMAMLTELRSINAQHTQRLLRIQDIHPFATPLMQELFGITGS

[4] = molecular target: hERG (KCNH2) (Homo sapiens, UniProt Q12809); experiment: Displacement of [35S]MK-499 from human ERG at 10 uM relative to control; conditions: probe [35S]MK-499
Chain of hERG (KCNH2) (Q12809 whole entry): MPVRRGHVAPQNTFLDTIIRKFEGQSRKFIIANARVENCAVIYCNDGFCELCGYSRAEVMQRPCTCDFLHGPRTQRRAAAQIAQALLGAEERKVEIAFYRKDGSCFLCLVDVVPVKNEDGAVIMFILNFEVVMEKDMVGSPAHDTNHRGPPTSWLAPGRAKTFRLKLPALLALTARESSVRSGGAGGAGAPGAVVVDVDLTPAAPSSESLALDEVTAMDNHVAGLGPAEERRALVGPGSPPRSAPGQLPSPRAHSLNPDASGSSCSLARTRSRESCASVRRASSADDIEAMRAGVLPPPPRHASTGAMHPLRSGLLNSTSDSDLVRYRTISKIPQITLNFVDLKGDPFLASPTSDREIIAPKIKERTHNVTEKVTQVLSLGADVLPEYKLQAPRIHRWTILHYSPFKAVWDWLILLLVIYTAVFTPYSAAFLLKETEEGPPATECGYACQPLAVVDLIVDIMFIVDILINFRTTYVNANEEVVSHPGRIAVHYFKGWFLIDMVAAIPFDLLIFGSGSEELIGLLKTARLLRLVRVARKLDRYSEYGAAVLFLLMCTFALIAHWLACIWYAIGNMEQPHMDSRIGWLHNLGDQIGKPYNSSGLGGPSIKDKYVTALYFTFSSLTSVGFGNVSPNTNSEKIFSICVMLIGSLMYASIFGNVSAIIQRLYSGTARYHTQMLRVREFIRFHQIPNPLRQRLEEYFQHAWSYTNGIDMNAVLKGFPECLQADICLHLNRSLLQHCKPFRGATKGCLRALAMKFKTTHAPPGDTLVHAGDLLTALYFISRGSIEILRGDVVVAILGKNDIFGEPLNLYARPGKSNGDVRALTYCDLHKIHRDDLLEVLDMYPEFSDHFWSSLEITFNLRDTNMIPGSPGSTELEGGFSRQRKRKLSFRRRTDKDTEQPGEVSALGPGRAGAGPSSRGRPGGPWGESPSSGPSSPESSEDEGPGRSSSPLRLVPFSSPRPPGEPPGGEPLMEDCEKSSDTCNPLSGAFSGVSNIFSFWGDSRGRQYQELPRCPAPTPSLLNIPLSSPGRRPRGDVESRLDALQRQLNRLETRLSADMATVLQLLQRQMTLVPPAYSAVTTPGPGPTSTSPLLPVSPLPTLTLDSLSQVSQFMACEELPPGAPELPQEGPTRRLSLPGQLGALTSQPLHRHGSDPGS
Summary of the method: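 hERG binding assessed by displacement of [35S]MK-499; percent inhibition at 10 μM test compound.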

[5] = Metabolic stability in human liver microsomes assessed as compound remaining at 10 uM after 1 hr in presence of NADPH; assay type: ADME; conditions: read-out: Stability
Summary of the method: (§2)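 Liver microsomes (rat or human) incubated with compound and NADPH for 1 h; percent of parent remaining. Table footnote gives 10 μM compound, 1 mM NADPH, 1 mg/mL protein; text gives 1 μM substrate, 1 mg/mL protein.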

[6] = tested on: Liver microsome; experiment: Drug metabolism in human liver microsomes assessed as 3-(trifluoromethyl)-benzenesulfonamide level after 1 hr in presence of NADPH; assay type: ADME
[7] = tested on: Liver microsome; experiment: Drug metabolism in rat liver microsomes assessed as 3-(trifluoromethyl)-benzenesulfonamide level after 1 hr in presence of NADPH; assay type: ADME
[8] = Metabolic stability in rat liver microsomes assessed as compound remaining at 10 uM after 1 hr in presence of NADPH; assay type: ADME; conditions: read-out: Stability; summary of the method: as §2
[9] = tested on: Rattus norvegicus; experiment: Normalized AUC in rat whole blood assessed as 3-(trifluoromethyl)-benzenesulfonamide level at 3 mg/kg, po; assay type: ADME, organism-based; parameters: dose 3 mg/kg, route oral; conditions: in vivo
Summary of the method: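 Rats given a single 3 mg/kg oral dose of parent; whole-blood levels of parent and sulfonamide metabolite followed over time, n = 2 rats. Metabolite AUC normalized to dose (μM·h·kg/mg).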

[10] = tested on: Rattus norvegicus; experiment: Normalized AUC in rat whole blood at 3 mg/kg, po; assay type: ADME, organism-based; parameters: dose 3 mg/kg, route oral; conditions: in vivo
Summary of the method: (§3)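 Rats dosed 3 mg/kg orally and 1 mg/kg intravenously; PK parameters derived from whole-blood concentrations. Normalized oral AUC given in μM·h·kg/mg, clearance in mL/min/kg, plus half-life and oral bioavailability.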

[11] = Oral bioavailability in rat at 3 mg/kg; assay type: ADME, organism-based; conditions: in vivo; summary of the method: as §3
[12] = Clearance in rat at 3 mg/kg, po and 1 mg/kg, iv; assay type: ADME, organism-based; conditions: in vivo; summary of the method: as §3
[13] = tested on: Rattus norvegicus; experiment: Antinociceptive activity in rat inflammatory pain model assessed as reversal of CFA-induced mechanical allodynia at 30 mg/kg, po after 1 hr; assay type: functional
Summary of the method: (§4)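 Rats given intraplantar complete Freund's adjuvant in the hind paws to induce inflammatory pain; mechanical allodynia assessed 1 and 3 h after a single oral dose. Percent reversal per rat calculated as (postdose − predose)/(preinjury − predose), averaged over n = 6 rats.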

[14] = tested on: Rattus norvegicus; experiment: Antinociceptive activity in rat inflammatory pain model assessed as reversal of CFA-induced mechanical allodynia at 30 mg/kg, po after 3 hrs; assay type: functional; summary of the method: as §4
[15] = tested on: Rattus norvegicus; experiment: Antinociceptive activity in rat inflammatory pain model assessed as reversal of CFA-induced mechanical allodynia at 10 mg/kg, po after 1 hr; assay type: functional; summary of the method: as §4
[16] = tested on: Rattus norvegicus; experiment: Antinociceptive activity in rat inflammatory pain model assessed as reversal of CFA-induced mechanical allodynia at 10 mg/kg, po after 3 hrs; assay type: functional; summary of the method: as §4
[17] = molecular target: T1, Voltage-dependent N-type calcium channel subunit alpha-1B; experiment: Inhibition of Cav2.2-mediated calcium influx in HEK cells at 10 uM by FLIPR assay relative to control; assay type: cell-based; conditions: HEK293, 1 uM, in the assay text read “at 1 uM” for “at 10 uM”; summary of the method: as §1
Target sequence in this assay (Q00975 whole entry, looked up): as the sequence (Q00975 whole entry) above

Structure (SMILES) | IC50 [1] [nM] | inhibition at 10 µM [2] [%] | EC50 [3] [nM] | inhibition at 10 µM [4] [%] | also measured
CS(=O)(=O)c1ccc(C(=O)N2CCC(CS(=O)(=O)c3cccc(C(F)(F)F)c3)CC2)c(OC(F)(F)F)c1 | 360 |  |  |  | 
CC(C1CCN(C(=O)c2ccc(S(C)(=O)=O)cc2OC(F)(F)F)CC1)S(=O)(=O)c1cccc(C(F)(F)F)c1 (stereo in doubt; 30 en-2) | 370 |  |  |  | 
CS(=O)(=O)c1ccc(C(=O)N2CCC(N(C3CC3)S(=O)(=O)c3cccc(C(F)(F)F)c3)CC2)c(Cl)c1 | 290 | 78 | 10800 | 32 | 
CS(=O)(=O)c1ccc(C#N)cc1C(=O)N1CCC(N(C2CC2)S(=O)(=O)c2cccc(C(F)(F)F)c2)CC1 | 670 | 59 | 5000 | 41 | 
CS(=O)(=O)c1ccc(Cl)c(C(=O)N2CCC(N(C3CC3)S(=O)(=O)c3cccc(C(F)(F)F)c3)CC2)c1 | 340 | 69 | 2700 | 49 | 
CN(C1CCN(C(=O)c2ccccc2S(C)(=O)=O)CC1)S(=O)(=O)c1cccc(C(F)(F)F)c1 | 460 |  |  |  | remaining at 1 h, 10 µM [5]: 26%; Drug metabolism [6]: 0.95 µM; Drug metabolism [7]: 0.08 µM; remaining at 1 h, 10 µM [8]: 18%
C[C@H]1[C@H](N(C2CC2)S(=O)(=O)c2cccc(C(F)(F)F)c2)CN1C(=O)c1ccc(S(C)(=O)=O)cc1Cl (racemic) | 48 |  |  |  | AUC/dose [9]: 64 µM·kg·h/mg; remaining at 1 h, 10 µM [5]: 5.3%; Drug metabolism [6]: 0.83 µM; Drug metabolism [7]: 0.11 µM; remaining at 1 h, 10 µM [8]: 4.7%; AUC/dose [10]: 0.017 µM·kg·h/mg
CS(=O)(=O)c1cc(C#N)ccc1C(=O)N1CCC(N(C2CC2)S(=O)(=O)c2cccc(C(F)(F)F)c2)CC1 | 450 | 86 | 8400 | 66 | 
CS(=O)(=O)c1ccc(C(=O)N2CCC(N(C3CC3)S(=O)(=O)c3cccc(C(F)(F)F)c3)CC2)c(OC(F)(F)F)c1 | 48 | 16 | 1700 | 63 | 
CC(C1CCN(C(=O)c2ccc(S(C)(=O)=O)cc2OC(F)(F)F)CC1)S(=O)(=O)c1cccc(C(F)(F)F)c1 (stereo in doubt; 30 en-1) | 88 |  |  |  | 
CCN(C1CCN(C(=O)c2ccccc2OC(F)(F)F)CC1)S(=O)(=O)c1cccc(C(F)(F)F)c1 | 470 |  |  |  | remaining at 1 h, 10 µM [5]: 30%; Drug metabolism [6]: 1.16 µM; Drug metabolism [7]: 0.08 µM; remaining at 1 h, 10 µM [8]: 3.4%
CS(=O)(=O)c1ccc(F)cc1C(=O)N1CC(N(C2CC2)S(=O)(=O)c2cccc(C(F)(F)F)c2)C1 | 970 |  |  |  | 
NC(=O)c1ccc(C(=O)N2CCC(N(C3CC3)S(=O)(=O)c3cccc(C(F)(F)F)c3)CC2)c(C(F)(F)F)c1 | 760 | 61 | 1900 | 32 | 
CS(=O)(=O)c1ccc(C(=O)N2CC(N(C3CC3)S(=O)(=O)c3cccc(C(F)(F)F)c3)C2)c(C(F)(F)F)c1 | 270 |  |  |  | remaining at 1 h, 10 µM [5]: 78%; Drug metabolism [6]: 0.45 µM; Drug metabolism [7]: 0.04 µM; remaining at 1 h, 10 µM [8]: 72%
CS(=O)(=O)c1cc(C(F)(F)F)ccc1C(=O)N1CCC2(CCN(S(=O)(=O)c3cccc(C(F)(F)F)c3)CC2)C1 | 72 |  |  |  | AUC/dose [9]: 218 µM·kg·h/mg; remaining at 1 h, 10 µM [5]: 8.5%; remaining at 1 h, 10 µM [8]: 12%; AUC/dose [10]: 0.022 µM·kg·h/mg
CS(=O)(=O)c1ccc(F)cc1C(=O)N1CCC2(CCN(S(=O)(=O)c3cccc(C(F)(F)F)c3)CC2)C1 | 190 |  |  |  | 
CS(=O)(=O)c1ccc(F)cc1C(=O)N1CCC(N(C2CC2)S(=O)(=O)c2cccc(C(F)(F)F)c2)C1 (racemic) | 370 |  |  |  | 
C[C@@H]1[C@H](N(C2CC2)S(=O)(=O)c2cccc(C(F)(F)F)c2)CN1C(=O)c1cc(F)ccc1S(C)(=O)=O (racemic) | 380 |  |  |  | 
NS(=O)(=O)c1cccc(C(F)(F)F)c1 | > 10000 |  |  |  | bioavailability [11]: 46%; clearance [12]: 0.31 mL/min/kg; Efficacy [13]: 53%; Efficacy [14]: 44%; AUC/dose [10]: 111 µM·kg·h/mg
C[C@H]1[C@H](N(C2CC2)S(=O)(=O)c2cccc(C(F)(F)F)c2)CN1C(=O)c1cc(F)ccc1S(C)(=O)=O (racemic) | 430 |  |  |  | 
NC(=O)c1ccc(C(=O)N2CCC(N(C3CC3)S(=O)(=O)c3cccc(C(F)(F)F)c3)CC2)c(OC(F)(F)F)c1 | 390 | 60 | > 10000 | 41 | 
CC1(N(C2CC2)S(=O)(=O)c2cccc(C(F)(F)F)c2)CCN(C(=O)c2cc(F)ccc2S(C)(=O)=O)CC1 | 710 |  |  |  | Drug metabolism [6]: 0.04 µM; Drug metabolism [7]: 0.06 µM
CS(=O)(=O)c1ccc(F)cc1C(=O)N1CCC(N(C2CC2)S(=O)(=O)c2cccc(C(F)(F)F)c2)CC1 |  | 75 |  |  | Efficacy [15]: 43%; Drug metabolism [6]: 0.03 µM; Drug metabolism [7]: 0.01 µM; Efficacy [16]: 38%
CS(=O)(=O)c1ccc(C(=O)N2CCC(N(C3CC3)S(=O)(=O)c3cccc(C(F)(F)F)c3)CC2)c(C(F)(F)F)c1 | 21 | 75 | 2800 | 58 | 
CS(=O)(=O)c1cc(C(F)(F)F)ccc1C(=O)N1CCC(N(C2CC2)S(=O)(=O)c2cccc(C(F)(F)F)c2)CC1 | 27 | 78 | 4300 | 43 | 
CS(=O)(=O)c1ccc(C(=O)N2CCC(N(C(=O)c3cccc(C(F)(F)F)c3)C3CC3)CC2)c(OC(F)(F)F)c1 |  |  |  |  | inhibition [17]: 48%
CS(=O)(=O)c1ccc(C(=O)N2CCC3(CCN(S(=O)(=O)c4cccc(C(F)(F)F)c4)CC3)C2)c(C(F)(F)F)c1 | 310 |  |  |  | remaining at 1 h, 10 µM [5]: 4.2%; Drug metabolism [6]: 5.13 µM; Drug metabolism [7]: 0.18 µM; remaining at 1 h, 10 µM [8]: 3.8%
CS(=O)(=O)c1ccc(C(=O)N2CCC(N(C3CC3)S(=O)(=O)c3cccc(C(F)(F)F)c3)CC2)c(F)c1 | 350 |  | 6800 | 78 | 
